Measurements reported in the EternaBench riboswitch data.

System: MS2 coat protein
Assay: apparent Kd, MS2 coat protein; higher = weaker binding; RNA-MaP array; FMN 200 µM where present
Outline: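 The apparent Kd comes from binding curves fitted cluster by cluster, filtered, and summarised as a median. Those curves followed SNAP-549-labelled MS2 coat protein from 0.7 or 1.5 nM, doubling to 3 µM, on Illumina sequencing-chip clusters where stalled E. coli RNA polymerase had transcribed the designs, without and then with constant ligand. The buffer was 100 mM Tris-HCl pH 7.5, 80 mM KCl, 4 mM MgCl2, BSA, DTT, yeast tRNA and Tween-20, and green signal was normalised to red-channel RNA signal and control-cluster median Fmax.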

[1] = designed as: OFF switch for flavin mononucleotide, no ligand
[2] = ligand present: flavin mononucleotide, designed as: OFF switch for flavin mononucleotide
[3] = designed as: ON switch for flavin mononucleotide, no ligand
[4] = ligand present: flavin mononucleotide, designed as: ON switch for flavin mononucleotide

Sequence | apparent Kd [1] [nM] | apparent Kd [2] [nM] | apparent Kd [3] [nM] | apparent Kd [4] [nM]
UCAUGUUUAGAGGAUAUGAUUACUUUUGAGUAAUCAGAAGGCUAGACAUGAGGAUCACCCAUGUCAUAACAUGA | 90 | 112 |  | 
UCCGGAGUAGGAUAUACGGUGUAAUGACACGGCGUCGAUCAACAUGAGGAUCACCCAUGUAGAAGGACUGCGUC | 14.4 | 15.9 |  | 
UUGGACGUCGUAGGAUAUGUAGGAUGUUCCUACAUGAGGAUCACCCAUGUUGACAUGGAAGAAGGACAGAAGGACGAUGUCCAU |  |  | 547 | 27
ACCGUCCUCGUCAGGAUAUGUAUUGACUCUCCGAUACAGAAGGGACAUGAGGAUCACCCAUGUCCGGGACCUUA | 18.2 | 21.7 |  | 
AACAUGUCAGGAUAUGUGACAUGGCUCUUCGGAGCAAGAUCACAGAAGGGACAUGAGGAUCACCCAUGUCGAUC | 38.7 | 156 |  | 
CAUAUGGUAACAGGAUAUAUGAGUCCUACAUGAGGAUCACCCAUGUAGGUGAUCUAACGAGAUUAGUAGAAGGGUUACCAUAUG |  |  | 18.2 | 8.98
CGAAAACCACAGAAGGCCCGGGACAUGAGGAUCACCCAUGUAGAAAGUGGGAGGAUAUGUGUACGCGGCGUGCUGACCUCGUGA |  |  | 232 | 27.4
AGUGUCAUCGAGAAGGCCUCAACAUGAGGAUCACCCAUGUUGGAAUAUGGGAGGAUAUCGAUGAUACAGCUACGUUUCGUAGCA |  |  | 10.2 | 5.04
UUGCCACAUGAGGAUCACCCAUGUGAGGAUAUGGCCUGUUUGGCGUGUGCUGGUUCUGUCAGAAGGCGCGUGGG | 31.6 | 36.5 |  | 
ACAUGAGGAUCACCCAUGUAUUACAUGGUUAUGUUUAUUAACAGAAGGCGAAAUUACCACUGAAUCGAGGAUAUGUAUUCUAUA | 53.4 | 45.1 |  | 
UUUUAUUAGUAGAAGGACGGAGAGUAUGUAGUCGUAGGAUAUACAUAAGACAUGAGGAUCACCCAUGUGUGUAUUUUGGGUAUG | 15.7 | 13.2 |  | 
GUCAGCUCGUGAGGAUAUACAACACUGCUUCGGCAGUGUAUUAAGAUCACAUGAGGAUCACCCAUGUAGAAGGCACGUGCUGAU | 12.5 | 276 |  | 
CUAUUACGAGGAUAUGAUUUAAAUAACAUGAGGAUCACCCAUGUUUUUACGUUAUUAUGUUUAGAAGGCGUAUUGU | 50.1 | 31.4 |  | 
CGAUAGGACAGAGGAUAUACACAUGAGGAUCACCCAUGUAAUUACAAUUCUUAAGAUUCAAACAUGUAGAAGGCUGUCCUAUCG | 35.9 | 13.1 |  | 
AAGUUAUUAGGAUAUACUUGUGCGAACCAAACGUUGAUAUUACAUGAGGAUCACCCAUGUAGAAGGAAUAAAAA | 35.7 | 25.1 |  | 
GAUCCUCGCGGAGGAUAUAUAAGUGGAUCACCCAUAGAAGGCCGAACAUGAGGAUCACCCAUGUGGAACAGGAUCACCGUUGUU |  |  | 79 | 77
CUGAUGUGAGGAUAUCAACGCCAUGUCUUUGACAUGGCGCAUGAGAAGGCACAUGAGGAUCACCCAUGUUCUUC | 36 | 640 |  | 
CUAUCGCAAGGAUAUACAUGAGGAUCACCCAUGUGGAAGAAUGGCCCAAAUCUAACAUGUAGAAGGUGCUAAAA | 40.6 | 64.9 |  | 
AACGGGUGGGUAGGAUAUGGCUAUGUCUCAUUGCUAGAAGGACCAGCUGCUACAUGAGGAUCACCCAUGUCGUAGUGCACCCAC |  |  | 93.2 | 24.5

Sequence | apparent Kd [1] [nM] | apparent Kd [2] [nM] | apparent Kd [3] [nM] | apparent Kd [4] [nM]
AAAAGUAGAGGAUAUACAUGAGGAUCACCCAUGUAGAAAGGAAGUGUAUAUAUGGCGUGUAGAAGGCUGCAUGA | 38.3 | 39.2 |  | 
UUCGGUGAAGGAUAUAGGGCUCGGUACAUGAGGAUCACCCAUGUUGCUUUAUGUUCCACCCUAGAAGGUUAUCACC | 417 | 370 |  | 
AGAAACUACGAGAAGGACAUAUGGUACUUCAGCUACAUGAGGAUCACCCAUGUAGGAUAUCGUAGUUUCAGGAUCGUGAGAUCA | 5.65 | 6.02 |  | 
AGCUGUGGCCGAGGAUAUCUAUCUCAAAUAACCGAAAUAUAAUCGGACAUGAGGAUCACCCAUGUAGAGAAGGCGGUCUCAGCA | 14.5 | 26.1 |  | 
UGAACUAUGUAGAAGGCCCUCAUUAAUAUGAAGGGAGGAUAUACAUGAGGAUCACCCAUGUGAAGAGCAAGAGGGUUUAACAGA | 89.1 | 479 |  | 
AUGGUGCAGGUACAGGAUAUGUUGCUCGUAACAUGAGGAUCACCCAUGUACCUAUGAGAUUAAAUGCAGAAGGGUGCACACCACG |  |  | 784 | 62.7
AUUAUUAAGGUAGGAUAUAGUAUAAUAAUUAAAUUAGAAGGAUCUCACAUGAGGAUCACCCAUGUAAGAGGAUCACCCAUGUAU | 10.3 | 10.4 |  | 
CCACGGUAUGUAGGAUAUGCAUAGCAUUGCUAUGCAGAAGGACAUGAGGAUCACCCAUGUAUGUAUUCCAUACUAAUCCCGUGU | 6.29 | 5.9 |  | 
AUCAGCUCGUCAGGAUAUACGUCACUGCGUCAGCAGUGUGGUAAGACCACAUGAGGAUCACCCAUGUAGAAGGGACGAGCUGAU | 7.94 | 24.5 |  | 
ACAUCGUGAGACAUGAGGAUCACCCAUGUGUGAUAGUGGGCACAGGAUAUCCAGAUCUGGAAUCUGGAGAAGGGUGAUCGUUAA |  |  | 47 | 149
ACAUGAGGAUCACCCAUGUGACCACAAUGGCUGAUAUAGAAACAGGAUAUUCGUGAAUAUCUAACGAAGAAGGGUUAUGACUGG | 77.8 | 85 |  | 
CCGCCUCUAGUCAGGAUAUUUACGGAAGAGCACGAAGAGAAGGGACAUGAGGAUCACCCAUGUUUGAUCACGGC | 30.5 | 31.4 |  | 
AUUAUUGACGUAGGAUAUUGUUACAUGAGGAUCACCCAUGUUAUUUGGGAACUAGGAAUAUUUUACAAGAAGGACGUUGUUAAA |  |  | 74.9 | 92.1
UGGUACUAGGGAGGAUAUGGGAAGAUACAUGAGGAUCACCCAUGUUUAAGAAUGCCGAGAGGCAACUAGAAGGCCUUAGUACCU |  |  | 504 | 20.8
UUAAUAGUAGGAUAUACAUGAGGAUCACCCAUGUAGCAACUACACAAAGGAACCUGAUGUAGAAGGACUCCCAA | 14.4 | 14.5 |  | 
UUGCGCUGUCGAGAGGAUAUGCGGUGUUGGACAUGAGGAUCACCCAUGUUAGCGAUAGCUUUACGGUAGAAGGCUCUUCAGCUGC |  |  | 138 | 56.9
GUCUACCAGCUAGGAUAUGCAGUACAUUAAAAUGUAGAAGGAGCACGAUCCAGACAUGAGGAUCACCCAUGUGGGCGGUAGGCA | 20.9 | 18.6 |  | 
AGGGCUGCUCAGGAUAUCCGUAAAAGCCGAGAAGGAGAAGGGAGCACAUGAGGAUCACCCAUGUGAUCCGAAAA | 21.6 | 44 |  | 
CUUCAGUCAGGAUAUGUUAAUCUCGCCACUCCGCGAACCGGACAGAAGGGACAUGAGGAUCACCCAUGUUAAAC | 30.4 | 19.5 |  | 

Sequence | apparent Kd [1] [nM] | apparent Kd [2] [nM] | apparent Kd [3] [nM] | apparent Kd [4] [nM]
AAAAUGUGAGGAUAUCAGGUGUGCUAGCGAACUGGUACAUCUGAGAAGGCACAUGAGGAUCACCCAUGUUCCUU | 15.8 | 57 |  | 
GGGACCUACGAGAAGGGCUACAUGAGGAUCACCCAUGUAAAUCUUCGGGUGGCAGGAUAUCGGCGGCUACAGGAGGGCCAGGUC |  | 38.3 |  | 
GCGGCUAAUGCAGGAUAUCGGCACGUGUAGUGCCGAGAAGGGCACAUGAGGAUCACCCAUGUGAUCAAUCAAUGUUAAUGCCGC | 8.86 | 44.2 |  | 
AAGACGUAAGGAUAUAUUAUGGGACAAUGAAGGAAGAUAAAACAUGAGGAUCACCCAUGUAGAAGGUGCAAAGA | 45.9 | 41.5 |  | 
AAGUUGACAGGAUAUACUUGGGCAACUUAUAUACUAAUAUAACAUGAGGAUCACCCAUGUAGAAGGGUCAGAAA | 54 | 72.5 |  | 
UAGAUGGGAGGAUAUGCGUAGAUACGGAUUCGUGUAGUGCUACAUGAGGAUCACCCAUGUAGAAGGCCCGUCUU | 15.2 | 18.3 |  | 
AGGAAACAUGAGGAUCACCCAUGUAAAAGGUGGGUAGGAUAUGCGAAAAGAAAAAGAAAAGCAGAAGGGCCAAGAA |  |  | 101 | 47.4
UCGCUGCGAGGAUAUACAUGAGGAUCACCCAUGUACGGGUCCGGGUCUUUGUCGAUUGGUAGAAGGCGCAGUGA | 61.1 | 397 |  | 
AGAAUAAACCAGAAGGCGUAGAUACAUGAGGAUCACCCAUGUAUACUUGCGAGGAUAUGGAUGAUUCAAGUGCGUUUCGUAGCA |  |  | 6.06 | 4.23
CCUUUGAAGAUCCUAGUUUUCGACAUGAGGAUCACCCAUGUGCAGGAUAUCGUGCCAGUGAUGUGCGAGAAGGGCAGUCUCUGC | 110 | 112 |  | 
GUCGCUAGAGGAUAUACAAUGGUAUAUGAUCCUAGUGACAUACAUGAGGAUCACCCAUGUAGAAGGCUAGUAAU | 24.2 | 21.7 |  | 
AUAUGUAACUAGGAUAUCAGCAUACUUCAAUGUUGAGAAGGAGUUACAUGAGGAUCACCCAUGUAUCCAACAUG | 40.5 | 28.6 |  | 
AUUUAUGGCCAGAAGGACAUGAGGAUCACCCAUGUAGGAUAUGGACGAUUUUACUCGGCGGUUCGUUUAGGAAGCACCGGCGGU |  |  | 8.58 | 5.91
CCUCCAUCAUGAGGAUAUGGCACCUUAUUGGUGCCAGAAGGCAUGUCUUUUGACAUGAGGAUCACCCAUGUAAUAAAUUGGAGG |  |  | 1280 | 127
AAUUGUAGAACAAUCACUACCAGUCAGGAUAUACAUGAGGAUCACCCAUGUCGUGUCGACAGCAUGUAGAAGGGACGGUUAUAU | 51.6 | 115 |  | 
CAGCAUCAUGUAGGAUAUGCGUGGCGAAGCUAUGCAGAAGGACAUGAGGAUCACCCAUGUCUUACCUAGCGUACUAGGUUGCUG | 7.3 | 16.6 |  | 
AUGACGGCAGGAUAUACAUGAGGAUCACCCAUGUAAAUUUUUCGUUUACCUUGACCGUGUAGAAGGGCCCAACC | 14.5 | 16.1 |  | 
AUUUAGUGCGAGAAGGCGUGGUCACAUGAGGAUCACCCAUGUCAGUACACGAGGAUAUCGAUCCGCUAUGUAAACCUAGGCGGC |  |  | 101 | 6.89
